Experimental data reported in article PMC3188381 (Anti-cancer drugs, 2011).
Read-outs that look alike come from different tables or passages of the source.

How the values were obtained:
[1] = test system: SKOV3 ovarian cancer cells; experiment: Proliferation assay; type: cell-based, human; conditions: read-out: IC50 (μM) SKOV3
[2] = test system: OVCA432 ovarian cancer cells; experiment: Proliferation assay; type: cell-based, human; conditions: read-out: IC50 (μM) OVCA432
[3] = test system: SKOV3 cells; experiment: Western blot of cell lysates, SKOV3; type: cell-based, human; conditions: for Cleaved PARP protein expression / Cleaved caspase-3 protein expression: SKOV3, 24 hours, 50 μM LiCl, 5 μM 9ING41, 25 μM SB216763
Outline: (§1)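 Lysates taken after 24 h treatment with test compound or 0.1% DMSO, in Tris-HCl pH 7.6/NaCl/NP-40/deoxycholate/SDS buffer with protease and phosphatase inhibitors, protein equalised by BCA. Run on reducing 10% Bis-Tris gels and transferred to PVDF. Blocked in 5% milk TBS-T; cleaved caspase-3 in 5% BSA PBS-0.5% tween; cyclin D1 in 5% BSA TBS-T. Probed with rabbit primaries (total GSK3β, actin as controls) and HRP anti-rabbit, detected by chemiluminescence. Densitometry from triplicate blots.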

[4] = test system: OVCA432 cells; experiment: DAPI staining for apoptotic cells, OVCA432; type: cell-based, human; conditions: OVCA432, 24 hrs; 50 μM LiCl, 5 μM 9ING41, 25 μM SB216763; vs DMSO
Outline: (§2)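 OVCA432 grown in supplemented MEM and SKOV3 in McCoy's 5A, both with 10% FBS, at 37 °C, 5% CO2. Cells plated at 5 × 10^4 per chamber-slide well and left to attach overnight. Exposed one day to test compound or 0.1% DMSO, then fixed in 4% paraformaldehyde and mounted in DAPI medium. Nuclei with condensed DNA or […] fragmentation counted in 3 fields (20× objective), triplicate experiments.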

[5] = test system: OVCA432 cells; experiment: Western blot of cell lysates, OVCA432; type: cell-based, human; conditions: for Cleaved PARP protein expression / Cleaved caspase-3 protein expression: OVCA432, 24 hours, 50 μM LiCl, 5 μM 9ING41, 25 μM SB216763
Outline: as §1

[6] = test system: SKOV3 ovarian cancer cells; conditions: cited from earlier work
[7] = test system: SKOV3 xenograft; conditions: drugs and cells mixed before subcutaneous injection; cited from earlier work
[8] = test system: OVCA432 cells; experiment: TUNEL staining, OVCA432; type: cell-based, human; conditions: OVCA432, 24 hours, 5 μM 9ING41; vs DMSO
Outline: (§3)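 Cells plated at 5 × 10^4 per chamber-slide well, attached overnight at 37 °C, then treated 24 h with test compound or 0.1% DMSO. Fixed in 4% paraformaldehyde. Stained with a colorimetric TUNEL kit per manufacturer. Brown TUNEL-positive cells counted in 3 fields imaged with a 20× objective, from triplicate experiments.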

[9] = Bioavailability and plasma pharmacokinetics; type: in vivo, Sprague-Dawley rats; conditions: rat
Outline: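 Male Sprague-Dawley rats dosed at 10 mg/kg iv and 400 mg/kg po. Blood drawn into EDTA (n=3), kept on ice and processed within 30 min. Plasma spun at 2–8 °C for 15 min and stored at -80 °C. Acetonitrile with 100 ng/ml hexylnicotinate internal standard added, then vortexed and centrifuged at 18000g. Supernatant run by LC-MS/MS. Non-compartmental PK analysis.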

[10] = test system: SKOV3 cells; experiment: DAPI staining for apoptotic cells, SKOV3; type: cell-based, human; conditions: SKOV3, 24 hrs; 5 μM 9ING41; vs DMSO
Outline: as §2

[11] = test system: SKOV3 cells; experiment: TUNEL staining, SKOV3; type: cell-based, human; conditions: SKOV3, 24 hours, 5 μM 9ING41; vs DMSO
Outline: as §3

[12] = Range-finding toxicity study; conditions: rats, oral, 8 days observation
[13] = SKOV3 cells, 4 days (96 hours), concentration required to kill 50% of the cells
[14] = OVCA432 cells, 4 days (96 hours), concentration required to kill 50% of the cells

For COc1cccc2c(C3=C(c4cn(C)c5cc(Cl)c(F)cc45)C(=O)NC3=O)coc12 [9-ING-87], the IC50 [1, 13] was 42.7 µM and the IC50 [2, 14] was 10.7 µM.
For Cn1cc(C2=C(c3ccc(Cl)cc3Cl)C(=O)NC2=O)c2ccccc21 [SB216763, reference compound], the IC50 ([1]; Homo sapiens, SK-OV-3, 96 h) was over 50 µM, the “Cleaved PARP protein expression” value [3] was “absence” and the “Cleaved caspase-3 protein expression” value [3] was “absence”. The “Induction of apoptosis (DAPI)” value [4] was “induced apoptosis”, the “Cleaved PARP protein expression” value [5] was “absence” and the “Cleaved caspase-3 protein expression” value [5] was “absence”. The IC50 ([2]; Homo sapiens, OVCA432, 96 h) was over 50 µM and the “Growth inhibition of SKOV3” value [6] was “growth inhibited”.
In the case of [Cl-].[Li+] [LiCl, Lithium chloride, reference compound], the “Cleaved PARP protein expression” value [3] is listed as “absence”, the “Cleaved caspase-3 protein expression” value [3] is listed as “absence” and the SKOV3 tumor growth [7] is listed as “significantly slow SKOV3 tumor growth”. The “Induction of apoptosis (DAPI)” value [4] was “induced apoptosis”, the “Cleaved PARP protein expression” value [5] was “absence” and the “Cleaved caspase-3 protein expression” value [5] was “absence”. The “Growth inhibition of SKOV3” value [6] was “growth inhibited”.
In the case of Cn1cc(C2=C(c3coc4ccc(F)cc34)C(=O)NC2=O)c2cc3c(cc21)OCO3 [9-ING-41], the IC50 [1, 13] is reported as 10.5 µM, the “Apoptosis (TUNEL-positive cells)” value [8] is reported as “significantly increased apoptosis” and the “AUC (area under the concentration-time curve)” value ([9]; iv 10 mg/kg) is reported as 2.74 µg·h/mL. The “CL (systematic clearance)” value ([9]; iv 10 mg/kg) was 3.69 L/h/kg, the “Co (plasma concentration at T = 0)” value ([9]; iv 10 mg/kg) was 1390 ng/mL and the “T1/2 (apparent elimination half-life)” value ([9]; iv 10 mg/kg) was 4.85 h. For the same molecule, the “V (volume of distribution)” value ([9]; iv 10 mg/kg) was 26.2 L/kg, the Elimination half-life ([9]; iv 10 mg/kg and po 400 mg/kg) was 4.0 to 4.85 h and the Volumes of distribution ([9]; iv 10 mg/kg and po 400 mg/kg) was at least 26 L/kg. For the same molecule, the “Plasma level C” value ([9]; iv 10 mg/kg, 0.083 h) was 1.39 µg/mL, the “Plasma level C” value ([9]; iv 10 mg/kg, 0.167 h) was 1.41 µg/mL and the “Plasma level C” value ([9]; iv 10 mg/kg, 0.5 h) was 1.19 µg/mL. For the same molecule, the “Plasma level C” value ([9]; iv 10 mg/kg, 1 h) was 0.69 µg/mL, the “Plasma level C” value ([9]; iv 10 mg/kg, 2 h) was 0.367 µg/mL and the “Plasma level C” value ([9]; iv 10 mg/kg, 4 h) was 0.139 µg/mL. For the same molecule, the “Plasma level C” value ([9]; iv 10 mg/kg, 6 h) was 0.077 µg/mL, the “Plasma level C” value ([9]; iv 10 mg/kg, 8 h) was 0.041 µg/mL and the “Plasma level C” value ([9]; iv 10 mg/kg, 24 h) was 0.0067 µg/mL. For the same molecule, the “AUC (area under the concentration-time curve)” value ([9]; po 400 mg/kg) was 4.95 µg·h/mL, the “CL (systematic clearance)” value ([9]; po 400 mg/kg) was 132.6 L/h/kg and the “T1/2 (apparent elimination half-life)” value ([9]; po 400 mg/kg) was 4.0 h. For the same molecule, the “V (volume of distribution)” value ([9]; po 400 mg/kg) was 810 L/kg, the “F (bioavailability)” value ([9]; po 400 mg/kg vs iv 10 mg/kg) was 4.5% and the “Plasma level C” value ([9]; po 400 mg/kg, 0.083 h) was 0.0047 µg/mL. The “Plasma level C” value ([9]; po 400 mg/kg, 0.167 h) was 0.0182 µg/mL, the “Plasma level C” value ([9]; po 400 mg/kg, 0.5 h) was 0.156 µg/mL and the “Plasma level C” value ([9]; po 400 mg/kg, 1 h) was 0.54 µg/mL. The “Plasma level C” value ([9]; po 400 mg/kg, 2 h) was 0.82 µg/mL, the “Plasma level C” value ([9]; po 400 mg/kg, 4 h) was 0.934 µg/mL and the “Plasma level C” value ([9]; po 400 mg/kg, 6 h) was 0.34 µg/mL. For the same molecule, the “Plasma level C” value ([9]; po 400 mg/kg, 8 h) was 0.123 µg/mL, the “Plasma level C” value ([9]; po 400 mg/kg, 24 h) was 0.0083 µg/mL and the “Cyclin D1 expression” value ([3]; SKOV3, 5 μM 9ING41, 24 hours) was “increased”. For the same molecule, the “Phosphorylation of GSK3β ser9 (normalized to total GSK3β)” value ([3]; SKOV3, 5 μM 9ING41, 24 hours) was “increased phosphorylation”, the “Phosphorylation of glycogen synthase” value ([3]; SKOV3, 5 μM 9ING41, 24 hours) was “significantly inhibited” and the “Cleaved PARP protein expression” value [3] was “cleaved product of PARP was detected”. The “Cleaved caspase-3 protein expression” value [3] was “increase in cleaved caspase-3”, the “Induction of apoptosis (DAPI)” value [4] was “induced apoptosis” and the “Induction of apoptosis (DAPI)” value [10] was “induced apoptosis”. For the same molecule, the “Phosphorylation of GSK3β ser9 (normalized to total GSK3β)” value ([5]; OVCA432, 5 μM 9ING41, 24 hours) was “increased phosphorylation”, the “Phosphorylation of glycogen synthase” value ([5]; OVCA432, 5 μM 9ING41, 24 hours) was “significantly inhibited” and the “Cleaved PARP protein expression” value [5] was “cleaved product of PARP was detected”. For the same molecule, the “Cleaved caspase-3 protein expression” value [5] was “increase in cleaved caspase-3”, the “Apoptosis (TUNEL-positive cells)” value [11] was “significantly increased apoptosis” and the IC50 [2, 14] was 11.2 µM. The “Maximum tolerated dose (MTD)” value [12] was “greater than 500 mg/kg”.
